The source made the active and inactive calls. The rule behind the calls is not given here.
Columns and labels:
PBL [1] = assay: Inhibition of COX2 expression in PMA-Ion-stimulated human PBL at 10 uM after 20 hrs by Western blot analysis; type: functional, cell-based
In short: (§1)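 PBLs treated with PMA 15 ng/ml plus ionomycin, alone or with inhibitor, for 20 h at 37 °C; NS398 as inhibition control. Lysates quantified by BCA, resolved on 10% SDS-PAGE, semidry-blotted to PVDF, probed with rabbit anti-human COX-2 (1:500) and anti-α-tubulin loading control, ECL detection.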

[2] = target: T1, Prostaglandin G/H synthase 2 (Homo sapiens) (UniProt P35354); assay: Inhibition of COX2-mediated PGE2 production in PMA-Ion-stimulated human PBL at 10 uM after 24 hrs by ELISA
T1 sequence (whole entry): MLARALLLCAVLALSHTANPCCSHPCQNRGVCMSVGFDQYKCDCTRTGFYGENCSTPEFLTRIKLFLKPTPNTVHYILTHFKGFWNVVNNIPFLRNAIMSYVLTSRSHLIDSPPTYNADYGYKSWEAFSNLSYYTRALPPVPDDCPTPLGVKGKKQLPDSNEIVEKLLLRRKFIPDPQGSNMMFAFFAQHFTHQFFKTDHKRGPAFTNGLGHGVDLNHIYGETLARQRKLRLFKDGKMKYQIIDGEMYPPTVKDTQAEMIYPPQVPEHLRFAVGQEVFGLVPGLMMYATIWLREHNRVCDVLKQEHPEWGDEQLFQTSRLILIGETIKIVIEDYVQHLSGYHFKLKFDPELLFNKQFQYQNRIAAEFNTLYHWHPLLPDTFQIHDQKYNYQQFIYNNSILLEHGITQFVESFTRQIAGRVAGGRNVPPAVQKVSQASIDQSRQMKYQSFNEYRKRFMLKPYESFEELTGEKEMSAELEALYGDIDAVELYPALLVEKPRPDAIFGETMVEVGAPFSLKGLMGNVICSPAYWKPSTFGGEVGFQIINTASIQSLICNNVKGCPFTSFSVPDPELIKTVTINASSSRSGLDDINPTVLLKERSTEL

[3] = target: Prostaglandin G/H synthase 2 (Ovis aries) (UniProt P79208); conditions: at 5 nM
Prostaglandin G/H synthase 2 (Ovis aries), sequence (P79208 whole entry, looked up): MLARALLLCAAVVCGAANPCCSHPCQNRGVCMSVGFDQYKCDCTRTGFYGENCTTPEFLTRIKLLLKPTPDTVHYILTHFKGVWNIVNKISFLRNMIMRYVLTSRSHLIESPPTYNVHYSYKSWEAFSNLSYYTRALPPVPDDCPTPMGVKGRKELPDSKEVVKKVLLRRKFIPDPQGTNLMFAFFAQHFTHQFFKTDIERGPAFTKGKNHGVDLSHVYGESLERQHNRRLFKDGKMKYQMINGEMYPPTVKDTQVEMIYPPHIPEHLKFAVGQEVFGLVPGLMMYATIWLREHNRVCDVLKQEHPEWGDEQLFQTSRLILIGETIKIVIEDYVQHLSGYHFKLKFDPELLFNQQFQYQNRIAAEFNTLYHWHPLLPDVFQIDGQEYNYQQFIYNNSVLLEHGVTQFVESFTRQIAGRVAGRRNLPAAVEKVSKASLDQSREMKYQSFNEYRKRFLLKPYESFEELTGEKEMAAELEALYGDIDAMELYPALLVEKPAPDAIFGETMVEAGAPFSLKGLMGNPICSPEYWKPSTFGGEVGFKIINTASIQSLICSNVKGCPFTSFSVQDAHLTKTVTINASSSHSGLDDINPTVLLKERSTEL

PBL [4] = assay: Antiproliferative activity against human PBL assessed as incorporation of BrdU at 10 uM after 2 to 24 hrs; type: cell-based
In short: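 Human PBLs in RPMI 1640 with 10% heat-inactivated FCS, 1% penicillin/streptomycin, 2 mM L-glutamine, stimulated with PHA and 60 U/ml IL-2; exposed to test agent for 24 h at 37 °C, 5% CO2. DNA synthesis read by immunochemical detection of incorporated BrdU after partial DNA denaturation.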

PBL [5] = assay: Cytotoxicity against IL2-stimulated human PBL assessed as cell death at 10 uM after 24 hrs by MTT assay; type: cell-based
In short: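 IL-2-treated human PBLs given 1, 10 or 50 (micromolar) test agent for 24 h. Viability read by MTT (0.15 mg/ml, 4 h, 37 °C) reduction to formazan, absorbance at 570 nm with 655 nm reference. DMSO served as cell-death control.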

[6] = target: T1, Prostaglandin G/H synthase 2 (Homo sapiens); assay: Increase of COX2-mediated PGE2 production in PMA-Ion-stimulated human PBL at 10 uM after 24 hrs by ELISA
PBL [7] = assay: Inhibition of COX2 expression in PMA-Ion-stimulated human PBL at 5 uM after 20 hrs by Western blot analysis; type: functional, cell-based; in short: as §1
[8] = target: T1, Prostaglandin G/H synthase 2 (Homo sapiens); assay: Increase of COX2-mediated PGE2 production in PMA-Ion-stimulated human PBL at 10 uM after 24 hrs by ELISA relative to control

Compound	inhibition [2]	Activity (PBL [5])	other results
O=c1c2sc3ccccc3c2nc2n1N=C(c1ccccc1)CS2	inactive	Non-toxic	–
Nn1c(SC(C(=O)O)c2ccccc2)nc2c([nH]c3ccccc32)c1=O (configuration not stated)	–	Non-toxic	–
Cc1sc2nc(SC3CCCCC3)n(NS(C)(=O)=O)c(=O)c2c1C	–	Non-toxic	Activity [6]: Active
O=C1Nn2c(nc3c(sc4ccccc43)c2=O)SC1c1ccccc1 (configuration not stated)	–	Non-toxic	Activity [6]: Active
COc1ccc(C2=Nn3c(nc4sc(-c5ccccc5)cc4c3=O)SC2)cc1	inactive	Non-toxic	–
CC(Sc1nc2c(sc3ccccc32)c(=O)n1N)C(=O)O (configuration not stated)	–	Non-toxic	–
CS(=O)(=O)Nc1ccc([N+](=O)[O-])cc1OC1CCCCC1	–	–	inhibition (PBL [7]): Active
CS(=O)(=O)Nn1c(SC2CCCCC2)nc2sc(-c3ccccc3)cc2c1=O	–	Non-toxic	fold change (FC) [8]: 2.9
CS(=O)(=O)Nn1c(Sc2ccc([N+](=O)[O-])cc2[N+](=O)[O-])nc2sc3c(c2c1=O)CCCC3	–	Non-toxic	–
CS(=O)(=O)Nn1c(Sc2ccccc2C(=O)O)nc2ccsc2c1=O	–	Non-toxic	Activity [6]: Active
CCc1nn2c(=O)c3cc(-c4ccccc4)sc3nc2s1	–	Non-toxic	–

Continued, in another order:

inhibition [2]	Compound	Activity (PBL [5])	other results
20%	CS(=O)(=O)Nn1c(Sc2ccccc2C(=O)O)nc2sc(-c3ccccc3)cc2c1=O	Non-toxic	inhibition (PBL [1]): Active; inhibition [3]: 50%; Activity (PBL [4]): Non-toxic
20%	CS(=O)(=O)Nn1c(Sc2ccccc2[N+](=O)[O-])nc2sc(-c3ccccc3)cc2c1=O	Non-toxic	inhibition (PBL [1]): Active; inhibition [3]: 50%; Activity (PBL [4]): Non-toxic
> 50%	CS(=O)(=O)Nn1c(Sc2ccc(F)cc2F)nc2sc(-c3ccccc3)cc2c1=O	Non-toxic	inhibition (PBL [1]): Active; inhibition [3]: 50%; Activity (PBL [4]): Non-toxic
20%	CS(=O)(=O)Nn1c(Sc2ccc([N+](=O)[O-])cc2)nc2sc(-c3ccccc3)cc2c1=O	Non-toxic	inhibition (PBL [1]): Active; inhibition [3]: 50%; Activity (PBL [4]): Non-toxic

Source: ChEMBL document CHEMBL2086368, “Sulfonilamidothiopyrimidone and thiopyrimidone derivatives as selective COX-2 inhibitors: synthesis, biological evaluation, and docking studies” (Eur J Med Chem, 2012)
